Drawing on ChEMBL document CHEMBL1132450, “New natural sesquiterpenes as modulators of daunomycin resistance in a multidrug-resistant Leishmania tropica line” (1999), this text covers Growth inhibition and Quenching for nine compounds.

Assay [1] concerns Leishmania tropica. Kind of assay: The compound was tested for growth inhibition against DNM-R150 (Leishmania tropica) parasites, at a concentration of 15 uM. The assay is classed as functional. The gist of the method:
(§1)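 Multidrug-resistant L. tropica DNM-R150 line, kept under continuous 150 µM daunomycin and overexpressing a Pgp-like transporter. Parasites were grown at 28 °C in modified RPMI 1640 with 20% heat-inactivated fetal bovine serum and tested for growth sensitivity to the sesquiterpene.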

Assay [2] in a line: The compound was tested for binding activity against nucleotide-binding domain 2, with quenching at 50 uM. Summed up:
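Recombinant Leishmania Pgp-like transporter NBD2, expressed in E. coli M15 [pREP4] and affinity-purified, at 0.2–0.5 µM final in pH 8.5 potassium phosphate buffer with 1 M NaCl, glycerol, HECAMEG and 10 mM imidazole, 25 °C. Sesquiterpene in DMSO (≤2% final) titrated in. Intrinsic fluorescence read at 300–350 nm emission (288 nm excitation), corrected for inner-filter and dilution. Quenching at 50 µM was read graphically from the curve.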

Assay [3] relates to Leishmania tropica. Kind of assay: The compound was tested for growth inhibition against Wild type parasites, at a concentration of 30 uM. It is filed as functional. The gist of the method: (§2)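 Wild-type L. tropica LRC clone, obtained by agar plating. Cultured at 28 °C in modified RPMI 1640 with 20% heat-inactivated fetal bovine serum. Growth sensitivity to the sesquiterpene was assessed.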

Assay [4] deals with Leishmania tropica. Kind of assay: The compound was tested for growth inhibition against Wild type parasites, at a concentration of 15 uM. The assay is classed as functional. Summed up:
as §2

The subject of assay [5] is Leishmania tropica. Kind of assay: The compound was tested for growth inhibition against DNM-R150 (Leishmania tropica) parasites, at a concentration of 30 uM. The assay is classed as functional. The gist of the method: as §1
Assay [6] concerns Leishmania tropica. Kind of assay: The compound was tested for growth inhibition against Wild type parasites, at a concentration of 30 uM. The assay is classed as functional. The gist of the method: as §2
Assay [7] concerns Leishmania tropica. Kind of assay: The compound was tested for growth inhibition against DNM-R150 (Leishmania tropica) parasites, at a concentration of 15 uM. It is filed as functional. Summed up: as §1
Assay [8] has as its system Leishmania tropica. Kind of assay: The compound was tested for growth inhibition against Wild type parasites, at a concentration of 15 uM. It is filed as functional. The gist of the method:
as §2

Assay [9] concerns Leishmania tropica. Kind of assay: The compound was tested for growth inhibition against DNM-R150 (Leishmania tropica) parasites, at a concentration of 30 uM. The assay is classed as functional. The gist of the method: as §1

For `CCC(C)C(=O)OC[C@]12[C@H](OC(=O)c3ccccc3)[C@@H](OC(C)=O)[C@@H]3[C@@H](O)[C@]1(OC3(C)C)[C@@](C)(O)C[C@H](OC(C)=O)[C@@H]2OC(C)=O` (some centres undefined), the Growth inhibition in the assay with Leishmania tropica [1] was found to be 26.8%; with Leishmania tropica [3] it was 11.1%; in the assay with Leishmania tropica [4], 7.5%; with Leishmania tropica [5] it was 91.7%. This compound registered a Quenching in assay [2] of 30.8%.

With `CCC(C)C(=O)OC[C@]12[C@H](OC(=O)c3ccccc3)[C@@H](OC(C)=O)[C@@H]3[C@@H](OC(C)=O)[C@]1(OC3(C)C)[C@@](C)(O)C[C@H](O)[C@@H]2OC(=O)c1ccccc1` (some centres undefined), the Growth inhibition with Leishmania tropica [6] turned out to be 62.9%; in the assay with Leishmania tropica [7] it was 77.8%; in the assay on Leishmania tropica [8], 25.5%; in the assay on Leishmania tropica [9] it was 95.4%.

Regarding `CCC(C)C(=O)OC[C@]12[C@H](OC(=O)c3ccccc3)[C@@H](OC(C)=O)[C@@H]3[C@@H](OC(C)=O)[C@]1(OC3(C)C)[C@@](C)(O)C[C@H](OC(C)=O)[C@@H]2OC(C)=O` (some centres undefined), the Growth inhibition in the assay on Leishmania tropica [1] is reported as 40.9%; with Leishmania tropica [3], 9.5%; with Leishmania tropica [4] it was 4.9%; with Leishmania tropica [5], 86.1%. This compound also returned a Quenching in assay [2] of 22.8%.

Turning to `CCC(C)C(=O)OC[C@]12[C@@H](OC(=O)c3ccccc3)[C@H](OC(=O)c3cccnc3)[C@@H]3[C@@H](OC(C)=O)[C@]1(OC3(C)C)[C@@](C)(O)C[C@H](OC(C)=O)[C@@H]2OC(C)=O` (some centres undefined), the Growth inhibition with Leishmania tropica [1] is listed as 32.3%; with Leishmania tropica [3], 6.2%; in the assay on Leishmania tropica [4], 7.5%; with Leishmania tropica [5], 82.5%. In assay [2], this compound returned a Quenching of 31.8%.

On to `CCC(C)C(=O)OC[C@]12[C@H](OC(=O)c3ccccc3)[C@@H](OC(C)=O)[C@@H]3[C@@H](O)[C@]1(OC3(C)C)[C@@](C)(O)C[C@H](OC(=O)c1cccnc1)[C@@H]2O` (some centres undefined), for which the Growth inhibition in the assay on Leishmania tropica [6] was 8.4%; in the assay on Leishmania tropica [7], 20.8%; with Leishmania tropica [8], 9.3%; in the assay with Leishmania tropica [9], 88.3%. In assay [2], this compound showed a Quenching of 31.1%.

As to `CCC(C)C(=O)OC[C@]12[C@H](OC(=O)c3ccccc3)[C@@H](OC(C)=O)[C@@H]3[C@@H](O)[C@]1(OC3(C)C)[C@@](C)(O)C[C@H](O)[C@@H]2OC(=O)c1ccccc1` (some centres undefined), the Growth inhibition worked out at 30% in the assay with Leishmania tropica [6], 90.5% in the assay on Leishmania tropica [7], 9.8% in the assay on Leishmania tropica [8] and 96% in the assay on Leishmania tropica [9]. The compound also yielded a Quenching in assay [2] of 31.4%.

In the case of `CC(=O)OC[C@@]12[C@@H](OC(C)=O)CC[C@](C)(O)[C@]13OC(C)(C)[C@H]([C@H](OC(C)=O)[C@H]2OC(=O)c1ccccc1)[C@H]3OC(C)=O`, the Growth inhibition is reported as 16.3% in the assay on Leishmania tropica [1], 16.9% with Leishmania tropica [3], 13.5% in the assay with Leishmania tropica [4] and 49.8% in the assay with Leishmania tropica [5]. Moreover, the Quenching in assay [2] is 27%.

For the compound `CCC(C)C(=O)OC[C@@]12[C@@H](OC(C)=O)CC[C@](C)(O)[C@]13OC(C)(C)[C@H]([C@@H](OC(=O)c1cccnc1)[C@@H]2OC(=O)c1ccccc1)[C@H]3OC(C)=O` (some centres undefined), the Growth inhibition in the assay with Leishmania tropica [6] was determined as 13.8%; with Leishmania tropica [7] it was 92.9%; in the assay with Leishmania tropica [8], 6.9%; with Leishmania tropica [9], 96.1%. In assay [2], this compound had a Quenching of 34.3%.

For the compound `CCC(C)C(=O)OC[C@]12[C@H](OC(=O)c3ccccc3)[C@@H](OC(=O)C(C)CC)[C@@H]3[C@@H](O)[C@]1(OC3(C)C)[C@@](C)(O)C[C@H](O)[C@@H]2OC(C)=O` (some centres undefined), the Growth inhibition came out at 4% with Leishmania tropica [6], 83.1% with Leishmania tropica [7], 5.3% in the assay on Leishmania tropica [8] and 92.6% in the assay with Leishmania tropica [9]. The compound further showed a Quenching in [2] of 27.5%.
